The text below walks through data of paper PMC7869845 (ACS catalysis, 2020).

Assay [1] concerns TamI double mutant (alanine substitutions at Leu295 and Thr299). The assay can be described thus: End-point assay, TamI Leu295/Thr299 alanine double mutant. Type of assay: biochemical, Streptomyces sp. 307-9. The method, boiled down:
(§1)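 Site-directed mutants expressed in E. coli BL21(DE3). Reactions in phosphate buffer (50 mM NaH2PO4, pH 7.4, EDTA, dithioerythritol, 10% glycerol) held 500 μM tirandamycin substrate, 2 μM TamI, spinach ferredoxin, 2 μM ferredoxin-NADP+ reductase, and G6P/G6PDH NADPH regeneration. Incubated 3 h at 30 °C, extracted with CHCl3, then C18 reverse-phase HPLC with UV at 354 nm. Run in triplicate.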

The subject of the next assay is TamI L101V/H102S. The assay can be described thus: End-point assay, TamI L101V/H102S. Type of assay: biochemical, Streptomyces sp. 307-9. Conditions: no change in product profile. In outline:
as §1

The subject of assay [2] is TamI F92A. The assay can be described thus: End-point assay, TamI F92A. Type of assay: biochemical, Streptomyces sp. 307-9. The method, boiled down: as §1
Assay [3] concerns TamI-RhFRED fusion protein. Conditions: first oxidation of 1, second oxidation of 3, final oxidation of 4; cited from earlier work.
Assay [4] concerns TamI L399A/I400A. In words: Spectrophotometric substrate binding assay, TamI L399A/I400A. Also noted: species or system Streptomyces sp. 307-9. The method, boiled down: (§2)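 Active P450 was quantified by CO-difference spectra (ε450-490 = 91 mM−1cm−1). Enzyme at 1 μM final in storage buffer was titrated aerobically at room temperature with tirandamycin C from DMSO stocks until saturated. Difference spectra were recorded at 365–429 nm, and peak-minus-trough ΔA was plotted against concentration. Kd came from quadratic tight-binding or hyperbolic fits, averaged over triplicate titrations.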

Assay [5] concerns TamI S397A, T398A, V185A, P43A/V44A variants. The class given is biochemical, Streptomyces sp. 307-9. The settings on record: end-point assay, TirC to TirE conversion.
For assay [6], the system named is TamI L399A/I400A. In words: End-point assay, TamI L399A/I400A. Type of assay: biochemical, Streptomyces sp. 307-9. The method, boiled down: as §1
The test system of assay [7] is TamI F92A. In words: Spectrophotometric substrate binding assay, TamI F92A. On the set-up: species or system Streptomyces sp. 307-9. The method, boiled down: as §2

Consider `CC1=CC[C@H]2O[C@]1(C)O[C@H]([C@H](C)/C=C(C)/C=C/C(O)=C1/C(=O)CNC1=O)[C@H]2C` [compound 1, tirandamycin C], for which, in assay [1], the “ability to convert substrate to 2” value is on record as “wild type activity”. For the same compound, in the assay with TamI L101V/H102S, the “TirC to TirE conversion” value was “significant decrease”. Moreover, the figures for the catalytic activity entry in the assay on TamI F92A [2] and in the assay on TamI L399A/I400A [6] were “complete loss of catalytic activity” and “significantly reduced activity”, respectively. The turnover number (kcat) in assay [3] is 0.675 s⁻¹. Also, the “spectral shift on substrate addition” value with TamI L399A/I400A [4] and with TamI F92A [7] was “no shift” throughout. The “product profile or abundance compared to wild type TamI” value in assay [5] was “no evident changes in product profile or abundance”.
Consider `CC1=CC(=O)[C@H]2O[C@]1(C)O[C@H]([C@H](C)/C=C(C)/C=C/C(O)=C1/C(=O)CNC1=O)[C@H]2C` [compound 3, tirandamycin D], for which the catalytic constant (kcat) in assay [3] is 1.4 s⁻¹.
As to `CC(/C=C/C(O)=C1/C(=O)CNC1=O)=C\[C@@H](C)[C@H]1O[C@@]2(C)O[C@H](C(=O)[C@H]3O[C@]32C)[C@@H]1C` [compound 4, tirandamycin A], the kcat in assay [3] is 0.00183 s⁻¹.

What is called kcat is the maximal rate divided by the concentration of active sites.
